Measurements taken from paper PMC11032538 (Alzheimer's & Dementia, 2024).

Assays:
p-tau species [1] = experiment: ^3H-UCB-J saturation binding in AD P1 fraction pre-blocked with tau PET ligands; set-up: species or system Human; conditions: 10 μM pre-blocking of frontal cortex AD P1 fraction
Procedure, shortened: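 AD frontal cortex pooled P1 fraction was pre-blocked with 10 μM unlabeled tau PET ligand on ice for 1 h. It was then spun at 2800 rpm for 10–15 min at 4°C to remove free ligand and resuspended in binding buffer. Saturation binding used 0–40 nM ³H-UCB-J, 2 h at room temperature, with filtration and scintillation counting. Data are means ± SEM of three to four experiments in duplicate.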

SV2A [2] = biological target: T1, SV2A (Homo sapiens, UniProt Q7L0J3); type: binding; conditions: 1 mM levetiracetam; 5 nM ^3H-UCB-J; CN frontal cortex P2 (Figure S2)
p-tau species [3] = experiment: ^3H-UCB-J vs MK6240 competition binding in P1 fractions; set-up: species or system Human; conditions: 100 μM; CN and AD P1 fraction; 5 nM ^3H-UCB-J
Procedure, shortened: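 Pooled frontal cortex P1 fractions (0.05 mg protein) from one control and one AD pool. These were incubated 2 h at room temperature with 5 nM ³H-UCB-J plus increasing unlabeled competitor (10⁻¹⁴ to 10⁻⁴) in Tris-HCl pH 7.4 binding buffer. Samples were filtered and counted by scintillation. Binding was expressed as % of total; IC₅₀ came from non-linear competitive-binding regression.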

tau = tau (Homo sapiens, UniProt P10636); experiment: ^3H-MK6240 vs UCB-J competition binding in P1 fractions; conditions: up to 10 μM UCB-J; CN and AD P1 fractions; 0.5 nM ^3H-MK6240
SV2A [4] = biological target: T1, SV2A; conditions: frontal cortex (middle frontal gyrus) autoradiography; ref 24 Metaxas et al.; cited from earlier work
SV2A [5] = biological target: T1, SV2A; conditions: AD middle frontal cortex; ref 34 Mikkelsen et al.; cited from earlier work

T1 sequence (Q7L0J3 whole entry): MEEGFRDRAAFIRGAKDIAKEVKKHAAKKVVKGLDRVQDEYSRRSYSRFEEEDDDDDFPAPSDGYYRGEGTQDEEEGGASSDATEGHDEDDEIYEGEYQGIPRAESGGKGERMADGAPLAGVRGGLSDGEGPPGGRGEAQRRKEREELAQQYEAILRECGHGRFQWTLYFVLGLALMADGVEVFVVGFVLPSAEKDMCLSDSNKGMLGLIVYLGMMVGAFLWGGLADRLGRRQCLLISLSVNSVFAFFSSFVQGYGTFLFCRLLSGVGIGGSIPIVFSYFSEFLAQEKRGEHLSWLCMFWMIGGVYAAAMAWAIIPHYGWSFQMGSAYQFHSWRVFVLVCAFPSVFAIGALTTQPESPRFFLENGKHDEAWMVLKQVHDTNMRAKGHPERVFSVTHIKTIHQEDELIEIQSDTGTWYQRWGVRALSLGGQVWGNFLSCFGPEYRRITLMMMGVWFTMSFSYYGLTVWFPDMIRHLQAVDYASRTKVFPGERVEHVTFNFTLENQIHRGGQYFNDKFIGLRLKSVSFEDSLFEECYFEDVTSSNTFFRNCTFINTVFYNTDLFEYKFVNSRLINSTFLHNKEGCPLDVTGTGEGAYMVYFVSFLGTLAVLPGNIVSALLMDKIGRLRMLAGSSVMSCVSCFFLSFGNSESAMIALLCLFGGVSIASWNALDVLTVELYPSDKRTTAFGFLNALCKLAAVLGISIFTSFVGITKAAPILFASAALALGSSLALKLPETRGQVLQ
Chain of tau (P10636 623-758 limits assumed): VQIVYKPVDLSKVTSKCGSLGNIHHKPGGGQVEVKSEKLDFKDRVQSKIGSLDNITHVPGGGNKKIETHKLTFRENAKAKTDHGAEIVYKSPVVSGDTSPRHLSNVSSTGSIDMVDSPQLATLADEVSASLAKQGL

Question: With `Fc1ccc(-c2ccc3c(c2)[nH]c2ccncc23)cn1` [AV-1451] as the compound, how does the “reduction in ^3H-UCB-J binding compared to unblocked AD P1 fractions” value (p-tau species [1]) read?
Answer: Its value is “≈ 22%”.

Question: Which “displacement of ^3H-UCB-J binding compared with 1 μM UCB-J” value (SV2A [2]) does the source give for `CC[C@@H](C(N)=O)N1CCCC1=O` [Levetiracetam] here?
Answer: The value was “same displacement”.

Question: Which results are given for `Nc1c(F)ccc2cnc(-n3ccc4ccncc43)cc12` [MK6240]?
Answer: reduction in ^3H-UCB-J binding compared to unblocked AD P1 fractions (p-tau species [1]): ≈ 22%; displacement of ^3H-UCB-J binding (p-tau species [3]): ≈ 38%

Question: With `Cc1cnccc1CN1C[C@@H](c2cc(F)c(F)c(F)c2)CC1=O` [UCB-J] as the compound, how does the “displacement of ^3H-MK6240 binding” value (tau) read?
Answer: The value was “no displacement”.

Question: What about the “difference in UCB-J binding between AD and CN cases” value (SV2A [4]) of the same compound?
Answer: The value was “no difference”.

Question: And the “reduction in UCB-J binding in AD compared to CN” value (SV2A [5])?
Answer: The value was 19%.
